Measured values reported in ChEMBL document CHEMBL3785002, “Lead optimization of the VU0486321 series of mGlu1 PAMs. Part 3. Engineering plasma stability by discovery and optimization of isoindolinone analogs” (Bioorg Med Chem Lett, 2016).

Tests used:
[1] = target: T1, Metabotropic glutamate receptor 1 (Homo sapiens, UniProt Q13255); test: Positive allosteric modulatory activity at human mGlu1 receptor expressed in wild type T-Rex293 cells assessed as increase in glutamate-induced calcium mobilization pre-incubated for 2.5 mins before glutamate stimulation for 1 min relative to glutamate alone; format: functional, cell-based
Method in brief: (§1)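 Tetracycline-inducible human mGlu1 WT T-REx-293 cells were induced overnight with 50 ng/mL tetracycline in dialyzed-FBS medium. Cells were loaded with 1.15 μM Fluo-4 AM in HBSS/20 mM HEPES/2.5 mM probenecid for 45 min at 37 °C. Compounds (half-log series in DMSO) were added for 2.5 min, then an EC20 of glutamate for 1 min. Calcium flux was read on Flexstation; ECmax glutamate served as reference. n=3 in triplicate.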
Target sequence in this assay (Q13255 19-1194 limits assumed): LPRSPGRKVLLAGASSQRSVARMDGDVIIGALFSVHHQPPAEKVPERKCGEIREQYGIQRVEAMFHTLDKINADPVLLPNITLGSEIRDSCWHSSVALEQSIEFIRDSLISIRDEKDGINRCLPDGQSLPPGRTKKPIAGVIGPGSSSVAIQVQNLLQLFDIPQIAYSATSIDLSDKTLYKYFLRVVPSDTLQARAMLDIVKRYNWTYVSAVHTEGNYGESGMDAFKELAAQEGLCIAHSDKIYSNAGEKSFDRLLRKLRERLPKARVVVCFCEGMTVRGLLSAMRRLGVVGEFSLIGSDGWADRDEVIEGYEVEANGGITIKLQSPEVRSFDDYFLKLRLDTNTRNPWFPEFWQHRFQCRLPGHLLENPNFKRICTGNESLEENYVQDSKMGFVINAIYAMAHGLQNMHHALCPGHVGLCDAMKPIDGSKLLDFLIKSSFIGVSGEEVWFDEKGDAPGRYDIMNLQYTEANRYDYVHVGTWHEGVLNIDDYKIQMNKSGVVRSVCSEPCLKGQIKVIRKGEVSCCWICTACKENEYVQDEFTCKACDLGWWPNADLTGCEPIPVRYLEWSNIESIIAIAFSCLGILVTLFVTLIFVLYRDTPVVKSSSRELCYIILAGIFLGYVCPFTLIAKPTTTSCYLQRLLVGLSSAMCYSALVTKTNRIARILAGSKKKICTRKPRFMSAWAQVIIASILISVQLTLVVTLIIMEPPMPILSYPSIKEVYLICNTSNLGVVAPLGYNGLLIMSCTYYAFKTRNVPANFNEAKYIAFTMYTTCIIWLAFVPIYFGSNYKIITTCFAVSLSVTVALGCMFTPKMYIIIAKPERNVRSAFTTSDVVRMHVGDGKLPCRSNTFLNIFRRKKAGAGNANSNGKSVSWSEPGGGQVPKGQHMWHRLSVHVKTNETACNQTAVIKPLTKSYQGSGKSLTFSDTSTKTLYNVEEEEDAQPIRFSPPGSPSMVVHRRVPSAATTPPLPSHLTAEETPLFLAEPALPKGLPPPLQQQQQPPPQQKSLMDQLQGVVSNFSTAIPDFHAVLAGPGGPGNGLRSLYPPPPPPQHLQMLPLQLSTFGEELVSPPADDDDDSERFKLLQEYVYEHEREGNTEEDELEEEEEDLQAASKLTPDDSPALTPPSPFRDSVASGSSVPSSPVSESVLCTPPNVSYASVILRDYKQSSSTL

[2] = target: T1, Metabotropic glutamate receptor 1; test: Positive allosteric modulatory activity at human mGlu1 receptor expressed in wild type T-Rex293 cells assessed as increase in glutamate-induced calcium mobilization pre-incubated for 2.5 mins before glutamate stimulation for 1 min; format: functional, cell-based; method in brief: as §1
Target sequence in this assay (Q13255 whole entry): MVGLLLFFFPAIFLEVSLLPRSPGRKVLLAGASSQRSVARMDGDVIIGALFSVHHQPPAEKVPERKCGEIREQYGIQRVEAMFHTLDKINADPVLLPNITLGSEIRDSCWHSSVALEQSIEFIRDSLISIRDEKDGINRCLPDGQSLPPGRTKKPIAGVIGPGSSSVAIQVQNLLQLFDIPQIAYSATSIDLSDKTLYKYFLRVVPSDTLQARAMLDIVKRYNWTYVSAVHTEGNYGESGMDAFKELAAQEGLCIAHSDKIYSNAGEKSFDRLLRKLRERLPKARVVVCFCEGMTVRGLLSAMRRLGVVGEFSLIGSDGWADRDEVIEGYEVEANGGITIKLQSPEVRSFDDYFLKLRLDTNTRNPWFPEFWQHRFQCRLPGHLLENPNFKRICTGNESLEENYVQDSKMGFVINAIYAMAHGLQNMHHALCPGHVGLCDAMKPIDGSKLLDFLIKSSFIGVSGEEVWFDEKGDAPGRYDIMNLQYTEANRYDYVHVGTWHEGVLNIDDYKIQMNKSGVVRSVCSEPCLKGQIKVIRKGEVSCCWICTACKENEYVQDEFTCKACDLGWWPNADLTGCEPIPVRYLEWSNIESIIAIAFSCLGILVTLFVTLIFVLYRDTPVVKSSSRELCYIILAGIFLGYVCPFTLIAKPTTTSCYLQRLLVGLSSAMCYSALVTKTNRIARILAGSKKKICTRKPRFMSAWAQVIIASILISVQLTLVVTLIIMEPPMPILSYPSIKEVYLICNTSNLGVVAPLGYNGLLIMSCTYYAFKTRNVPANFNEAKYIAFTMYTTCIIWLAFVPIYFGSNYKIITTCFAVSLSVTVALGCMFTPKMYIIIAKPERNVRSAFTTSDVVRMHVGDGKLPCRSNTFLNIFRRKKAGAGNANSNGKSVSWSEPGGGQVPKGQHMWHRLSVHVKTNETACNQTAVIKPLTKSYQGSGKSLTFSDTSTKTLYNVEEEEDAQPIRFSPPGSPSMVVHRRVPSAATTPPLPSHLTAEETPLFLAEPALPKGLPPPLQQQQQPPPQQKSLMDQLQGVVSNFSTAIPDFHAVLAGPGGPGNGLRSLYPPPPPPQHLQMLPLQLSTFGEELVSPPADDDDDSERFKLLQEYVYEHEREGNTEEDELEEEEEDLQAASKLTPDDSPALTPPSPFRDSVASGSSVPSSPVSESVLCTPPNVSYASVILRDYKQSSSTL

[3] = system: Plasma; test: Stability in human plasma; format: ADME, cell-free
[4] = system: Plasma; test: Stability in rat plasma; format: ADME, cell-free
[5] = Fraction unbound in human plasma; format: ADME, cell-free
[6] = Fraction unbound in rat plasma; format: ADME, cell-free
[7] = system: T-Rex 293; test: Selectivity ratio of EC50 for human mGlu4 receptor expressed in wild type T-Rex 293 cells to EC50 for human mGlu1 receptor expressed in wild type T-Rex 293 cells; format: cell-based; conditions: T-Rex293
[8] = system: Brain; test: Drug uptake in rat brain; format: ADME, tissue-based; conditions: in vivo
[9] = Plasma protein binding in human; format: ADME, cell-free
[10] = target: Cytochrome P450 2C9 (Homo sapiens, UniProt P11712); test: Inhibition of CYP2C9 (unknown origin); format: ADME
[11] = target: Cytochrome P450 3A4 (Homo sapiens, UniProt P08684); test: Inhibition of […] (unknown origin); format: ADME
[12] = target: Cytochrome P450 2D6 (Homo sapiens, UniProt P10635); test: Inhibition of CYP2D6 (unknown origin); format: ADME
[13] = organism: Rattus norvegicus; test: Volume of distribution in rat; format: ADME, organism-based; conditions: in vivo
[14] = target: Metabotropic glutamate receptor 4 (Homo sapiens, UniProt Q14833); test: Positive allosteric modulatory activity at human mGlu4 receptor expressed in wild type T-Rex293 cells assessed as increase in glutamate-induced calcium mobilization pre-incubated for 2.5 mins before glutamate stimulation for 1 min; format: functional, cell-based
[15] = organism: Rattus norvegicus; test: Half life in rat; format: ADME, organism-based; conditions: in vivo
[16] = Mean residence time in rat; format: ADME, organism-based; conditions: in vivo
[17] = Ratio of drug level in brain to plasma in rat; format: ADME
[18] = system: Liver microsome; test: Stability in human liver microsomes; format: ADME
[19] = target: T2, Cytochrome P450 1A2 (Homo sapiens, UniProt P05177); test: Inhibition of CYP1A2 (unknown origin); format: ADME
T2 sequence (P05177 whole entry): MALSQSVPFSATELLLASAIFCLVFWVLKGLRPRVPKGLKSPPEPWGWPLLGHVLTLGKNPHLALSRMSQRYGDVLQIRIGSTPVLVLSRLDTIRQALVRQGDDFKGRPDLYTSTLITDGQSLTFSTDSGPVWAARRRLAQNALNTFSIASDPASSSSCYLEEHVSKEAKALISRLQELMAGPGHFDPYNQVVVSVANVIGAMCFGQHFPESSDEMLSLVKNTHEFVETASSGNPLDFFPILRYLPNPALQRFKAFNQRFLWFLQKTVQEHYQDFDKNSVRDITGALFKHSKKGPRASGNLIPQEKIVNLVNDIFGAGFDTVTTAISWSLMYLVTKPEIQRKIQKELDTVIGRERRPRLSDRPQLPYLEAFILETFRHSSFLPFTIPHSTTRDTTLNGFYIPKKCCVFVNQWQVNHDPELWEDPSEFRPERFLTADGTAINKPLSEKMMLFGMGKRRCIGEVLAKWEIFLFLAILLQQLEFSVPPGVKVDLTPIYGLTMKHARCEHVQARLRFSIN

[20] = system: Plasma; test: Drug uptake in rat plasma; format: ADME
[21] = system: Liver microsome; test: Stability in rat liver microsomes; format: ADME
[22] = Protein binding in rat brain; format: ADME, tissue-based; conditions: read-out: PB
[23] = Intrinsic clearance in human; format: ADME, organism-based; conditions: in vivo
[24] = Intrinsic clearance in rat; format: ADME, organism-based; conditions: in vivo

Chain of Cytochrome P450 3A4 (P08684 whole entry): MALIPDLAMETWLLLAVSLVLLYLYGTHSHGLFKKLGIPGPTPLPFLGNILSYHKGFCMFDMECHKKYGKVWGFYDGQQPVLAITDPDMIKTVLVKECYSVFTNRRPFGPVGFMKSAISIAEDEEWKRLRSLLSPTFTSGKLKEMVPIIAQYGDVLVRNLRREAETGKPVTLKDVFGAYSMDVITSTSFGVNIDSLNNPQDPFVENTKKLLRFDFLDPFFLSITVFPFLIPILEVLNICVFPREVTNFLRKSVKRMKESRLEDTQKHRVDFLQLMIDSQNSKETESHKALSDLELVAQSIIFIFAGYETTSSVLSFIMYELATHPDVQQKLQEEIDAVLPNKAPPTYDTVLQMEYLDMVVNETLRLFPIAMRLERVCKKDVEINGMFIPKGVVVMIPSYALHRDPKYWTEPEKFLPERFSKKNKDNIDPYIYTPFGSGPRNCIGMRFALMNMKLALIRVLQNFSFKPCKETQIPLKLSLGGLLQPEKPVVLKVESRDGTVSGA
Chain of Metabotropic glutamate receptor 4 (Q14833 whole entry): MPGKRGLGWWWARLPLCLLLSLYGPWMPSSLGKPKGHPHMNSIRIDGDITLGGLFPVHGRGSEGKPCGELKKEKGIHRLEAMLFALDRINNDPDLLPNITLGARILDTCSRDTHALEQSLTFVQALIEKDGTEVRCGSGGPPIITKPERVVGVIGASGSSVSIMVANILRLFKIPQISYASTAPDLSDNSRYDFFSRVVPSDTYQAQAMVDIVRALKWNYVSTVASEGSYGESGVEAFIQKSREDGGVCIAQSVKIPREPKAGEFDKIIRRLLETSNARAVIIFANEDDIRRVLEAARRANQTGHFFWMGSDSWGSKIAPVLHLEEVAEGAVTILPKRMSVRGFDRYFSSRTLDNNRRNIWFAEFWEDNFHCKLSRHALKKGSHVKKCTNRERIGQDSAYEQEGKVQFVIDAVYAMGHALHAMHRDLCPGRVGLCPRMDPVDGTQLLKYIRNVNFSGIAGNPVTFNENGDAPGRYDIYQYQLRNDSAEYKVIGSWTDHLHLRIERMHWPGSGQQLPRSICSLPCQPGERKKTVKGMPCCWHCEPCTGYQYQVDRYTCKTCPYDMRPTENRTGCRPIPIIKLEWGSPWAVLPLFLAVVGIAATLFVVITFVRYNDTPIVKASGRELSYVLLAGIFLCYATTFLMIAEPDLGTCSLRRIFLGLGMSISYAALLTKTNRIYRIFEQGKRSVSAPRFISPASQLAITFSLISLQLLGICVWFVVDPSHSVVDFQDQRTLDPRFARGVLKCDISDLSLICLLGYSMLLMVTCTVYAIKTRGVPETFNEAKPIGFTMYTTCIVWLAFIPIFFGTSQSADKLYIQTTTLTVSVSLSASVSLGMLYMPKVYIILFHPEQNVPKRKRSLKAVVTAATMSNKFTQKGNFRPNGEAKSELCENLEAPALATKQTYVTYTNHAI
Chain of Cytochrome P450 2D6 (P10635 whole entry): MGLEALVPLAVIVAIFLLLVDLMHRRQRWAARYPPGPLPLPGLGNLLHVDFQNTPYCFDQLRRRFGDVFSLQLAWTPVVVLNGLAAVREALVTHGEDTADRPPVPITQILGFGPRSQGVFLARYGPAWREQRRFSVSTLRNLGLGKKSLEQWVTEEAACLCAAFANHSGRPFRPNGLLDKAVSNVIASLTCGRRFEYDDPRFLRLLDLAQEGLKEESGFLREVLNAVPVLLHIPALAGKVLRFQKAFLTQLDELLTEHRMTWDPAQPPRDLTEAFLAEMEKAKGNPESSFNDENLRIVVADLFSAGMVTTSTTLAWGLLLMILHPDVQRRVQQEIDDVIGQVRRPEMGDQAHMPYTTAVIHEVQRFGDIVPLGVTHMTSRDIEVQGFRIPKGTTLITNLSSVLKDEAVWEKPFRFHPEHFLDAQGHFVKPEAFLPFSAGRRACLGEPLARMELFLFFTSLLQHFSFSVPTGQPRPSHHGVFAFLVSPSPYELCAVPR
Chain of Cytochrome P450 2C9 (P11712 whole entry): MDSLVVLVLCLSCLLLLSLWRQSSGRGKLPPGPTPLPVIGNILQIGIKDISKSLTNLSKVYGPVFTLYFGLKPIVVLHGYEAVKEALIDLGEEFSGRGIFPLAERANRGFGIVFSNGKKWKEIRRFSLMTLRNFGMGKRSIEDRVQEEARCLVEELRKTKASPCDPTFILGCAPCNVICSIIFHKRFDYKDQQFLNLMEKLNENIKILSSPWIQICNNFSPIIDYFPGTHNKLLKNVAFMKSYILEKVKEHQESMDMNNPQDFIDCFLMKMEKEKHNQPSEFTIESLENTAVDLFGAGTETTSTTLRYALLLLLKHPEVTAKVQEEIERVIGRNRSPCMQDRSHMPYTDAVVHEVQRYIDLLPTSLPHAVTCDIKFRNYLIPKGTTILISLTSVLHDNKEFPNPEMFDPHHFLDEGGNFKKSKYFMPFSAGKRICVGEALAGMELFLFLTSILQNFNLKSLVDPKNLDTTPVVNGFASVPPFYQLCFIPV

SMILES | %max [1] | EC50 ([2]; read-out: EC50) | further results
Cc1ccoc1C(=O)Nc1ccc(N2C(=O)CCc3ccccc32)c(Cl)c1 | 107% | 1.29 µM | EC50 ([2]; read-out: pEC50 (converted)): 1.32 µM; Stability [3]: Stable; Stability [4]: Stable
Cc1ccoc1C(=O)Nc1ccc(N2Cc3c(F)cccc3C2=O)c(Cl)c1 | 82% | 0.878 µM | fraction unbound [5]: < 0.01; EC50 ([2]; read-out: pEC50 (converted)): 0.891 µM; fraction unbound [6]: < 0.01
Cc1ccoc1C(=O)Nc1ccc(N2Cc3c(cccc3C(F)(F)F)C2=O)c(Cl)c1 | 105% | 1.13 µM | fraction unbound [5]: < 0.01; fraction unbound [6]: < 0.01
Cc1ccoc1C(=O)Nc1ccc(N2Cc3ccccc3C2)c(Cl)c1 | 95% | 1.76 µM | –
Cc1cccnc1C(=O)Nc1ccc(N2Cc3ccccc3C2=O)c(Cl)c1 | – | > 10 µM | –
Cc1ccc2c(c1)C(=O)N(c1ccc(NC(=O)c3occc3C)c(F)c1)C2=O | 70% | 0.0257 µM | Ratio EC50 [7]: > 450
Cc1ccoc1C(=O)Nc1ccc(N2CCc3ccccc32)c(Cl)c1 | 82% | 5.71 µM | –
Cc1ccoc1C(=O)Nc1ccc(N2Cc3c(Cl)cccc3C2=O)cc1 | 99% | 0.245 µM | –
Cc1ccoc1C(=O)Nc1ccc(N2C(=O)c3cccc(F)c3C2=O)c(Cl)c1 | – | – | Ratio EC50 [7]: 35
Cc1ccoc1C(=O)Nc1ccc(N2Cc3ccccc3C2=O)cc1 | 94% | 1.56 µM | –
Cc1ccoc1C(=O)Nc1ccc(N2Cc3cccc(Cl)c3C2=O)cc1F | – | > 10 µM | –
Cc1ccoc1C(=O)Nc1ccc(N2Cc3cccnc3C2)c(Cl)c1 | 78% | 9.55 µM | –
Cc1ccoc1C(=O)Nc1ccc(N2CCOc3ncccc32)c(Cl)c1 | 93% | 2.61 µM | –
Cc1ccoc1C(=O)Nc1ccc(N2Cc3c(Cl)cccc3C2=O)c(Cl)c1 | 88% | 0.211 µM | Druguptake/dose [8]: 269 nM; PPB [9]: > 99%; IC50 [10]: > 30 µM; IC50 [11]: > 30 µM; IC50 [12]: > 30 µM; Vd [13]: 3.36 L/kg; EC50 [14]: > 10 µM; t1/2 [15]: 1.55 h; fraction unbound [5]: < 0.01; MRT [16]: 5.03 h; BPR [17]: 1.36; Stability [18]: Stable; IC50 [19]: > 30 µM; Cp/dose [20]: 193 nM; Stability [21]: Stable; fraction unbound [22]: < 0.01
Cc1ccoc1C(=O)Nc1ccc(N2Cc3ncccc3C2=O)c(Cl)c1 | – | > 10 µM | fraction unbound [5]: < 0.01; fraction unbound [6]: < 0.01
Cc1ccoc1C(=O)Nc1ccc(N2Cc3cccc(Cl)c3C2=O)c(Cl)c1Cl | 81% | 6.52 µM | EC50 ([2]; read-out: pEC50 (converted)): 6.61 µM
Cc1ccoc1C(=O)Nc1ccc(N2CCOc3ccccc32)c(Cl)c1 | 99% | 3.62 µM | –
Cc1ccoc1C(=O)Nc1ccc(N2Cc3c(C)cccc3C2=O)c(Cl)c1 | 89% | 1.07 µM | fraction unbound [5]: < 0.01; EC50 ([2]; read-out: pEC50 (converted)): 1.1 µM; fraction unbound [6]: < 0.01
Cc1ccoc1C(=O)Nc1ccc(N2Cc3c(Cl)cccc3C2=O)c(Cl)c1Cl | – | > 10 µM | –
Cc1ccoc1C(=O)Nc1ccc(N2Cc3ccccc3C2=O)c(Cl)c1Cl | – | > 10 µM | –
Cc1ccoc1C(=O)Nc1ccc(N2C(=O)Cc3ccccc32)c(Cl)c1 | – | > 10 µM | –
Cc1ccoc1C(=O)Nc1ccc(N2Cc3c(Cl)cccc3C2=O)cc1F | 86% | 1.26 µM | –
Cc1ccoc1C(=O)Nc1ccc(N2Cc3cccc(Cl)c3C2=O)cc1 | 101% | 0.353 µM | –
Cc1ccoc1C(=O)Nc1ccc(N2Cc3ccccc3C2=O)c(Cl)c1 | 91% | 3.72 µM | Stability [18]: Stable; Stability [21]: Stable
Cc1ccoc1C(=O)Nc1ccc(N2C(=O)[C@H]3CCCC[C@H]3C2=O)c(Cl)c1 | – | > 10 µM | –
Cc1ccoc1C(=O)Nc1ccc(N2CCc3ccccc3C2=O)c(Cl)c1 | 94% | 0.781 µM | –

SMILES | %max [1] | EC50 ([2]; read-out: EC50) | further results
COc1cccc2c1CN(c1ccc(NC(=O)c3occc3C)cc1Cl)C2=O | – | > 10 µM | fraction unbound [5]: < 0.01; fraction unbound [6]: < 0.01
O=C(Nc1ccc(N2Cc3c(Cl)cccc3C2=O)c(Cl)c1)c1ncccc1Cl | 93% | 1.27 µM | –
Cc1ccoc1C(=O)Nc1ccc(NC(=O)c2ccccc2C(=O)O)c(Cl)c1 | 108% | 0.93 µM | –
Cc1ccoc1C(=O)Nc1ccc(N2Cc3cccnc3C2=O)c(Cl)c1 | – | > 10 µM | fraction unbound [5]: < 0.01; fraction unbound [6]: < 0.01
Cc1cccnc1C(=O)Nc1ccc(N2Cc3cccc(Cl)c3C2=O)c(Cl)c1 | 78% | > 10 µM | –
Cc1cccnc1C(=O)Nc1ccc(N2Cc3c(Cl)cccc3C2=O)c(Cl)c1 | 97% | 1.36 µM | EC50 ([2]; read-out: pEC50 (converted)): 1.45 µM
Cc1ccoc1C(=O)Nc1ccc(N2Cc3cccc(Cl)c3C2=O)c(Cl)c1 | 108% | 0.484 µM | fraction unbound [5]: < 0.01; fraction unbound [6]: < 0.01
Cc1ccoc1C(=O)Nc1ccc(N2Cc3cc(Cl)ccc3C2=O)c(Cl)c1 | 58% | > 10 µM | fraction unbound [5]: < 0.01; fraction unbound [6]: < 0.01
Cc1ccoc1C(=O)Nc1ccc(N2C(=O)Cc3ccccc3CC2=O)c(Cl)c1 | 95% | 3.5 µM | EC50 ([2]; read-out: pEC50 (converted)): 3.63 µM
O=C(Nc1ccc(N2Cc3ccccc3C2=O)c(Cl)c1)c1ncccc1Cl | – | > 10 µM | –
Cc1ccoc1C(=O)Nc1ccc(NC(=O)c2ccccc2)c(Cl)c1 | – | > 10 µM | –
Cc1ccoc1C(=O)Nc1ccc(N2Cc3nccnc3C2=O)c(Cl)c1 | – | > 10 µM | fraction unbound [5]: < 0.01; fraction unbound [6]: < 0.01
Cc1ccoc1C(=O)Nc1ccc(N2C(=O)c3ccccc3C2(C)C)c(Cl)c1 | 76% | 6.93 µM | fraction unbound [5]: < 0.01; EC50 ([2]; read-out: pEC50 (converted)): 7.08 µM; fraction unbound [6]: < 0.01
Cc1ccoc1C(=O)Nc1ccc(N2Cc3c(Br)cccc3C2=O)c(Cl)c1 | 99% | 0.391 µM | fraction unbound [5]: < 0.01; fraction unbound [6]: < 0.01
Cc1scnc1C(=O)Nc1ccc(N2Cc3c(Cl)cccc3C2=O)c(Cl)c1 | 66% | 0.954 µM | –
O=C(Nc1ccc(N2C(=O)c3cccc(Cl)c3C2=O)c(Cl)c1)c1ncccc1Cl | – | – | EC50 [14]: > 10 µM
Cc1ccoc1C(=O)Nc1ccc(N2Cc3ccccc3C2=O)cc1F | – | > 10 µM | –
Cc1ccoc1C(=O)Nc1ccc(N2C(=O)Cc3ccccc3C2=O)c(Cl)c1 | 105% | 0.242 µM | inhibition (INH) ([10]; human): Not Active; inhibition (INH) ([11]; human): Not Active; inhibition (INH) ([12]; human): Not Active; EC50 ([2]; read-out: pEC50 (converted)): 0.224 µM; inhibition (INH) ([19]; human): Not Active; CLhep predicted [23]: 13.5 mL/min/kg; CLhep predicted [24]: 54 mL/min/kg; Stability [3]: Unstable; Stability [4]: Unstable
Cc1ccoc1C(=O)Nc1ccc(N2C(=O)[C@@H]3CCCC[C@H]3C2=O)c(Cl)c1 (relative stereo) | – | > 10 µM | –
Cc1ccoc1C(=O)Nc1ccc(N2CCc3ccccc3C2)c(Cl)c1 | 107% | 2.47 µM | EC50 ([2]; read-out: pEC50 (converted)): 1.32 µM
O=C(Nc1ccc(N2Cc3cccc(Cl)c3C2=O)c(Cl)c1)c1ncccc1Cl | 51% | > 10 µM | –
Cc1scnc1C(=O)Nc1ccc(N2Cc3ccccc3C2=O)c(Cl)c1 | 33% | > 10 µM | –
Cc1scnc1C(=O)Nc1ccc(N2Cc3cccc(Cl)c3C2=O)c(Cl)c1 | 69% | 4.69 µM | EC50 ([2]; read-out: pEC50 (converted)): 4.79 µM
Cc1ccoc1C(=O)Nc1ccc(N2C(=O)c3ccccc3C2=O)cc1F | – | – | Ratio EC50 [7]: > 793
Cc1ccoc1C(=O)Nc1ccc(N2Cc3c(C#N)cccc3C2=O)c(Cl)c1 | 107% | 2.09 µM | fraction unbound [5]: < 0.01; EC50 ([2]; read-out: pEC50 (converted)): 2.14 µM; fraction unbound [6]: < 0.01
